pIC50: −log10 of the molar value.
What was measured:
CCRF-CEM [1] = test: (§1) Relative activity when compared to the activity of aminopterin in CCRF-CEM Human leukemia cell at a concentration of 50 uM; type: functional
In short: (§2)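 Used purified folylpolyglutamate synthetase (FPGS) isolated from CCRF-CEM human leukemia cells. Each compound was tested as an alternative substrate. Activity was read as [3H]glutamate incorporation and expressed relative to aminopterin as reference substrate at 50 μM. Test compounds were examined at concentrations up to 200 μM.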

Dihydrofolate reductase = target: T1, Dihydrofolate reductase (Homo sapiens, UniProt P00374); test: Compound was tested for its inhibitory activity on Recombinant Human Dihydrofolate Reductase.
T1 sequence (P00374 whole entry): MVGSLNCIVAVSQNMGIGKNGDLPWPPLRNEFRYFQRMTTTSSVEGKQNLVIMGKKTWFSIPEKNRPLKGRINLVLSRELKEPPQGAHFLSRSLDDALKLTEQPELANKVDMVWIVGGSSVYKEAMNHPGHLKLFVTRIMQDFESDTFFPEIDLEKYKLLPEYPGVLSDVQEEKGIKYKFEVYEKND

CCRF-CEM [2] = test: Relative activity when compared to the activity of aminopterin in CCRF-CEM Human leukemia cell at a concentration of 200 uM; type: functional; in short: as §2
[3] = target: T2, Folylpolyglutamate synthase, mitochondrial (Homo sapiens, UniProt Q05932); test: Compound was evaluated for the inhibition of Folyl-polyglutamate synthase in CCRF-CEM Human leukemia cell.
T2 sequence (Q05932 whole entry): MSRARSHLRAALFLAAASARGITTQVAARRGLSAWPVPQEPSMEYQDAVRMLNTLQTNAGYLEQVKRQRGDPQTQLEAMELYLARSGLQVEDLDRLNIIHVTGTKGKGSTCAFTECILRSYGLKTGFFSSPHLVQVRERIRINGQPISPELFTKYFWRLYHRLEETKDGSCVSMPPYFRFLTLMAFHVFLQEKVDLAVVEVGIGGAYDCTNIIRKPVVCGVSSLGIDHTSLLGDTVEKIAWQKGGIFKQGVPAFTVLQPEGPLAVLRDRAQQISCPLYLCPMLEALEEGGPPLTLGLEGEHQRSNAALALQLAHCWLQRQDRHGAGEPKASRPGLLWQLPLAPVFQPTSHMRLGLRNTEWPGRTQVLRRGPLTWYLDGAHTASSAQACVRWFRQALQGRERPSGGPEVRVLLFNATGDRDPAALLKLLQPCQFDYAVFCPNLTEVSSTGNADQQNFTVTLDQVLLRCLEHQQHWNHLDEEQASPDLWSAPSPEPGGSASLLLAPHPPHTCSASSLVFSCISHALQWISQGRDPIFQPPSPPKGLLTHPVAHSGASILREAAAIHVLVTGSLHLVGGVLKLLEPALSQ
In short: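 Purified folylpolyglutamate synthetase from CCRF-CEM human leukemia cells, with 50 µM aminopterin as substrate. Increasing amounts of test compound were added to the assay mixture. Activity was read as [3H]glutamate incorporation, and inhibition was expressed as IC50.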

H35R0.3 [4] = test: Compound was tested for its inhibitory activity in tumor cell growth in H35 hepatoma cells; type: functional, cell-based; settings: Rattus norvegicus
H35R0.3 [5] = test: Compound was tested for its inhibitory activity in tumor cell growth in H35R cells; type: functional, cell-based; settings: Rattus norvegicus
H35R0.3 [6] = test: Compound was tested for growth inhibition of H35 Hepatoma cells.; type: functional, cell-based; settings: Rattus norvegicus
In short: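 H35 hepatoma cells grown 24 h, then exposed to compound for a 6-h pulse (24–30 h); growth read as cell counts after 72 h in culture medium.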

H35R0.3 [7] = test: Compound was tested for inhibition of folinic acid transport in H35 Hepatoma cells.; type: functional, cell-based; settings: Rattus norvegicus
Manca = test: Compound was tested for its inhibitory activity manca tumor cell growth; type: functional, cell-based; settings: Homo sapiens
CCRF-CEM [8] = test: Compound was tested for its inhibitory activity in tumor cell growth in CCRF-CEM in human.; type: functional, cell-based
H35R0.3 [9] = test: Compound was tested for inhibition of folinic acid transport in H35 Hepatoma cells; No Inhibition at 50 uM; type: functional, cell-based, Rattus norvegicus
CCRF-CEM [10] = test: as §1; type: functional; remark: listed apart in the source
In short: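 Purified folylpolyglutamate synthetase from CCRF-CEM human leukemia cells; substrate activity measured as [3H]glutamate incorporation with compound up to 200 μM, expressed relative to aminopterin at 50 μM.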

SMILES	Relative activity (CCRF-CEM [1])	pIC50 (Dihydrofolate reductase)	Relative activity (CCRF-CEM [2])	pIC50 [3]	pIC50 (H35R0.3 [4])	pIC50 (H35R0.3 [5])	pIC50 (H35R0.3 [6])	pIC50 (H35R0.3 [7])	pIC50 (Manca)	pIC50 (CCRF-CEM [8])	IC50 (H35R0.3 [9])	Relative activity (CCRF-CEM [10])
Nc1nc(N)c2nc(CCc3ccc(C(=O)N[C@@H](CCC(=O)O)C(=O)O)cc3)cnc2n1	60	8.39										
C=C(CC(NC(=O)c1ccc(CCc2cnc3nc(N)nc(N)c3n2)cc1)C(=O)O)C(=O)O (stereo not drawn)		8.06	<2	< 3.70	7.41	4.74	< 4.70	5.26	8.00	7.89		
CN(Cc1cnc2nc(N)nc(N)c2n1)c1ccc(C(=O)NC(C(=O)O)C(O)CC(=O)O)cc1 (stereo not drawn)	<3	8.28		< 3.70	7.07	5.25			7.32		No inhibition	
C=C(CC(NC(=O)c1ccc(C(CC)Cc2cnc3nc(N)nc(N)c3n2)cc1)C(=O)O)C(=O)O (stereo not drawn)		8.24	<1	3.93	8.20	4.85	4.85	5.82	8.42	8.13		
C=C(CC(NC(=O)c1ccc(N(C)Cc2cnc3nc(N)nc(N)c3n2)cc1)C(=O)O)C(=O)O (stereo not drawn)		8.19	<1	< 3.70	7.80	4.68	5.41	5.15	7.59	7.52		
Nc1nc(N)c2nc(CCc3ccc(C(=O)NC(C(=O)O)C(O)CC(=O)O)cc3)cnc2n1 (stereo not drawn)	<3	8.23		< 4.30					7.54			
Nc1nc(N)c2nc(CNc3ccc(C(=O)N[C@@H](CCC(=O)O)C(=O)O)cc3)cnc2n1 [AMINOPTERIN]												100
CN(Cc1cnc2nc(N)nc(N)c2n1)c1ccc(C(=O)N[C@@H](CCC(=O)O)C(=O)O)cc1 [METHOTREXATE]							7.07	4.74				

Reference: ChEMBL document CHEMBL1125907, “Folate analogues. 34. Synthesis and antitumor activity of non-polyglutamylatable inhibitors of dihydrofolate reductase” (J Med Chem, 1991)
